Experimental data as given in ChEMBL document CHEMBL1124846, “Synthesis, antiproliferative, and antiviral activity of certain 4-substituted and 4,5-disubstituted 7-[(1,3-dihydroxy-2-propoxy)methyl]pyrrolo[2,3-d]pyrimidines” (J Med Chem, 1990).
pIC50: −log10 of the molar value. Where “and” joins values, the source holds several entries; their conditions need not be identical. Equal entries are not always repeated.

How the values were obtained:
Human betaherpesvirus 5 = test: Inhibition of human cytomegalovirus (HCMV) in plaque reduction assay; format: functional, organism-based
Procedure, shortened: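 HCMV Towne strain (plaque-purified P0) plaque reduction in HFF monolayers in MEM(E) with 10% FBS. Inoculum held about 50 PFU, with compound dissolved in the overlay medium. IC50 came from linear regression of percent inhibition against log concentration, with ganciclovir or acyclovir positive controls in every set; two to five experiments.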

[1] = Cytotoxic activity against BSC cells; format: cell-based; conditions: Cercopithecidae
Procedure, shortened: (§1)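 Cytotoxicity was scored visually in uninfected HFF or BSC-1 monolayers within the plaque-reduction assays. Drug-induced cytopathology was read at 35- and 60-fold magnification on a 0 to 4+ scale on the day plaques were stained and counted.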

Human alphaherpesvirus 1 [2] = test: Inhibition of herpes simplex virus (HSV-1) in plaque reduction assay; format: functional, organism-based
Procedure, shortened: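 HSV-1 S-148 strain plaque reduction in BSC-1 monkey kidney monolayers, with about 100 PFU inoculum and compound dissolved in the overlay medium. IC50 came from linear regression of percent inhibition against log concentration, with a positive control in each set.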

L1210 [3] = test: In vitro inhibition of L1210 cell growth.; format: functional, Mus musculus; set-up: concentration or dose not given beside the values
Procedure, shortened: (§2)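 Murine L1210 leukemia cells in static suspension culture in Fischer's medium with compound for 4 days. Growth rate is the ratio of control to treated population doubling time; where the rate changed, the final rate was used. IC50 is the concentration giving 50% of control growth rate; single-concentration value at 100 μM.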

[4] = Cytotoxic activity against HFF cells.; format: cell-based; conditions: Homo sapiens; procedure, shortened: as §1
L1210 [5] = test: In vitro inhibition of L1210 cell growth to half of the control rate; format: functional, cell-based; conditions: Mus musculus; procedure, shortened: as §2
Neoplastic cell line = test: Cytotoxic activity against KB cells.; format: cell-based; conditions: Homo sapiens
Procedure, shortened: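 KB cells (human oral epidermoid carcinoma) grown in MEM(H) with 5% FBS. Compound effect on incorporation of radiolabelled precursors into DNA, RNA and protein was measured. IC50s came from linear regression of percent inhibition against log concentration, and the three IC50s were averaged.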

Human alphaherpesvirus 1 [6] = test: Inhibition of herpes simplex virus (HSV-1) in yield reduction assay; format: functional, organism-based

| Structure (SMILES) | pIC50 (Human betaherpesvirus 5; Human betaherpesvirus 5) | pIC50 [1] | pIC50 (Human alphaherpesvirus 1 [2]) | Activity (L1210 [3]) [%] | pIC50 [4] | pIC50 (Human betaherpesvirus 5) | pIC50 (L1210 [5]) | pIC50 (Neoplastic cell line) | IC90 (Human alphaherpesvirus 1 [6]) [µM] |
| --- | --- | --- | --- | --- | --- | --- | --- | --- | --- |
| CNc1ncnc2c1c(Br)cn2COC(CO)CO | < 4.00 | < 4.00 | < 4.00 | 100 | < 4.00 |  |  |  |  |
| OCC(CO)OCn1ccc2c(NO)ncnc21 | < 4.00 |  |  | 100 | < 4.00 |  |  |  |  |
| Nc1ncnc2c1c(I)cn2COC(CO)CO |  |  | 5.40 | 6 | < 4.00 | 5.51 and 6.05 | 5.55 |  |  |
| OC[C@H]1O[C@@H](n2cc(Br)c3c(NO)ncnc32)[C@H](O)[C@@H]1O | 5.25 |  |  | 10 | < 4.00 | 5.52 | 4.60 | < 4.00 |  |
| CCNc1ncnc2c1c(Cl)cn2COC(CO)CO | 4.00 | < 4.00 | < 4.00 | 78 | < 4.00 |  | < 4.00 |  |  |
| OCC(CO)OCn1cc(Cl)c2c(NO)ncnc21 |  |  |  | 41 | < 4.00 | 4.25 and 4.62 and 4.30 | 4.12 |  |  |
| Nc1ncnc2c1c(Br)cn2[C@@H]1O[C@H](CO)[C@@H](O)[C@H]1O |  |  |  | 9 |  | 5.47 | 5.40 | 5.64 |  |
| Nc1ncnc2c1c(Cl)cn2COC(CO)CO | 5.01 | < 4.00 | 4.80 | 6 | < 4.00 | 5.10 | 5.64 | < 4.00 | 22 |
